GPR7 antag: blocks human GPR7 receptor signaling; inhibition, % at 4.4 µM; hit rate 1.1% among 290,000; P48145; GPR7-expressing cells, fluorescence antagonist assay; in the data active = inhibition above about 16%, passing the limit was not always enough;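 note: cells stimulated with the agonist NPW; 0% = agonist with vehicle and 100% = vehicle without agonist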
TAAR1 agonist: agonists of human TAAR1. Q96RJ0. AID 624467. hit rate 0.99% among 360,000. activation, % at 3 µM. CHO RD-HGA16 TAAR1, Fluo-8 calcium fluorescence; vehicle wells 0%, saturating PEA agonist 100%;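 active = activation above the mean activation of all test compounds in the run plus 3 SD, cut at about 38% in these data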
Target sequence (Q96RJ0 whole entry, looked up): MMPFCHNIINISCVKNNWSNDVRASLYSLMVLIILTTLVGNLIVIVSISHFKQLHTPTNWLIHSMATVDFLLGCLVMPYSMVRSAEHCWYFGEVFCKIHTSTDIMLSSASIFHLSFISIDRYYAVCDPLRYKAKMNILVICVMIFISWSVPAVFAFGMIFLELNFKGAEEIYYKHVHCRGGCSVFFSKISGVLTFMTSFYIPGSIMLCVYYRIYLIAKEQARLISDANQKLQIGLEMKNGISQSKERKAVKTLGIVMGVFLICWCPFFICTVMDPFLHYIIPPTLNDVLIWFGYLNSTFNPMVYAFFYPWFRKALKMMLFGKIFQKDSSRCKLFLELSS
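System: CHO-derived RD-HGA16 cells with stable Gα16 and human TAAR1 / Times: 17-24 h plating, Fluo-8 75 min 37 °C, 30 min RT / Technique: calcium-sensitive Fluo-8 signal, excitation 470-495, emission 515-575 nm / Measure: % activation relative to PEA EC100 response / Benchmarks: DMSO and PEA EC100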
OX1R antag-1: antagonists of human orexin 1 receptor; CHO/OX1R cells, Fluo-8 calcium fluorescence, orexin A; inhibition, % at 5 µM; hit rate 0.43% among 330,000; AID 434989;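 active = inhibition above its plate's threshold, mean inhibition of all tested compounds on the plate plus 3 SD, cut at about 37% in these data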;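 note: 0% = orexin A challenge wells and 100% = SB-334867-A antagonist wells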
OX1R antag-2: antagonists of human orexin 1 receptor (OX1R); O43613; hit rate 1.8% among 330,000; inhibition, % at 6.6 µM; OX1R-expressing cells, FRET antagonist read-out; in the data active = inhibition mostly above about 38%, no sharp cut-off; inactive = mostly below about 40%;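 note: 0% = agonist challenge alone and 100% = reference antagonist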
CHO parental Ca: signal in parental CHO cells, OX1R antagonist counter-screen; parental CHO-K1, ATP-induced calcium, Fluo-8 fluorescence; inhibition, % at 5.6 µM; hit rate 0.63% among 330,000; AID 463079;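 active = inhibition above that plate's mean sample inhibition plus 3 SD, cut at about 26% in these data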;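 note: 0% = ATP-challenged DMSO wells and 100% = DMSO wells without ATP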
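Test system: parental CHO cells; detection: calcium-sensitive Fluo-8 fluorescence; evaluation: percent inhibition of calcium signal; also added: ATP as calcium-mobilizing challenge; repeats: one well per compound; control set: ATP-challenged DMSO wells low, unchallenged DMSO wells high; compound: single nominal dose of 5.6 µM per compound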
TAAR1 antagonist: antagonists of human TAAR1; CHO RD-HGA16 TAAR1, Fluo-8 calcium fluorescence, antagonist; inhibition, % at 3 µM; hit rate 1.5% among 360,000;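 active = inhibition above a per-plate cutoff, the mean inhibition of test compounds on that plate plus 3 SD, cut at about 49% in these data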;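 note: 0% = DMSO plus EC80 beta-PEA response and 100% = DMSO alone without agonist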
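Test system: hTAAR1-expressing CHO RD-HGA16 cells, Gα16-coupled; Probe or stimulus: EC80 β-phenethylamine stimulus; Compound dosing: single nominal final test compound concentration of 3 µM; Timing: 140 s kinetic read after compound, 140 s after agonist; Signal: Fluo-8 calcium-sensitive fluorescence; Measure: % inhibition of agonist calcium response; Controls: DMSO and EC80 PEA controls.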
TAAR1 ag confirm: confirmation of human TAAR1 agonists; CHO RD-HGA16 TAAR1, Fluo-8 calcium fluorescence; scaled: DMSO 0%, maximal phenethylamine 100%; activation, % at 3 µM; hit rate 82% among 2,400; shares compounds with TAAR1 agonist;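 active = activation above a cutoff set at the run's mean compound activation plus 3 SD, cut at about 39% in these data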
Ga16 nonsel ag: counter-screen for TAAR1 agonists: nonselective agonists in parental cells; CHO-Ga16 parental, Fluo-8 calcium fluorescence; normalized to maximal ATP response, DMSO zero; activation, % at 3 µM; hit rate 50% among 2,400; shares compounds with TAAR1 agonist;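 active = activation above the run cutoff, the mean activation over all tested wells plus 3 SD, cut at about 12% in these data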;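 note: 0% = DMSO wells and 100% = maximal ATP response on the peak over basal ratio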
TAAR1 desensitize: counter-screen for human TAAR1 agonists: agonists that desensitize TAAR1. shares compounds with TAAR1 agonist. CHO RD-HGA16 hTAAR1, Fluo-8 calcium, beta-PEA response inhibition. inhibition, % at 3 µM. hit rate 46% among 2,400. AID 651951;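 active = inhibition above the run cutoff, the mean inhibition of all test compounds plus 3 SD, cut at about 49% in these data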;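 note: beta-PEA stimulus applied at its EC80; loss of beta-PEA calcium signal after compound pretreatment read as receptor desensitization; 0% = DMSO with beta-PEA at EC80 and 100% = DMSO alone without agonist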
Ga16 nonsel ant: counter-screen for TAAR1 agonists: nonselective Ga16 antagonists; shares compounds with TAAR1 agonist; hit rate 39% among 2,400; inhibition, % at 3 µM; CHO-Ga16 ATP-induced calcium, Fluo-8 fluorescence;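 active = inhibition above the plate's mean compound inhibition plus 3 SD, computed per plate, cut at about 22% in these data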;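 note: 0% = EC80 ATP with DMSO and 100% = DMSO wells without ATP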
* hit, by the source's call; . = not tested or not shown. Most compounds without a hit are left out; they make up all but 4.6% or so of the library.

SMILES	GPR7 antag	TAAR1 agonist	OX1R antag-1	OX1R antag-2	CHO parental Ca	TAAR1 antagonist	TAAR1 ag confirm	Ga16 nonsel ag	TAAR1 desensitize	Ga16 nonsel ant
COc1cccc(CNC(=O)CC2C(=O)NCCN2CCCc2ccccc2)c1 (stereo not given)	-1	19	-29	20	-20	-15	.	.	.	.
CN(CCOc1ccccc1)C(=O)c1cc(S(=O)(=O)N2CCCCC2)ccc1Cl	.	3	-37	21	-14	-33	.	.	.	.
CCc1nnc(NC(=O)CCC(=O)NCCc2ccccc2)s1	2	49*	-7	7	-4	-9	16	0	-2	7
COc1ccc(NC2=NCCCCC2)cc1	-3	3	-17	4	4	7	.	.	.	.
CCN(C(=O)COC(=O)c1c(NC(C)=O)sc(C)c1C)c1c(N)n(Cc2ccccc2)c(=O)[nH]c1=O	.	0	.	.	.	0	.	.	.	.
CCCCOc1ccccc1C(=O)NNC(=S)NC(=O)c1ccccc1[N+](=O)[O-]	-3	85*	-1	14	-9	34	43*	43*	37	41*
O=C(NCCc1ccccc1)C1CC(=O)N(CCc2ccccc2)C1 (stereo not given)	-9	44*	-17	8	-13	-6	68*	0	30	8
COc1cccc(C(=O)N[C@H](C(=O)N2CCC[C@H]2C(=O)NCCc2ccccc2Cl)C2CCCCC2)c1	.	52*	.	.	.	55*	79*	4	86*	5
COc1ccc(-c2cc(NC(C)=O)c3ncc(-c4ccc(OC)c(OC)c4)n3c2)cc1OC	.	2	.	.	.	-1	.	.	.	.
CCOC(=O)CC(=O)CSc1n[nH]c(=O)[nH]c1=O	1	0	9	1	-8	-28	.	.	.	.
O=C(CNC(=O)c1ccccc1Br)N/N=C/c1ccccc1O	-9	47*	-11	29	-13	24	67*	3	40	7
O=C1/C(=C/c2ccc(O)c(O)c2)SC(=S)N1Nc1ccccc1	-4	.	.	.	.	.	.	.	.	.
Cc1cnc(C(=O)OC(C)C(=O)Nc2cccc3ccccc23)cn1 (stereo not given)	.	0	-8	8	-8	9	.	.	.	.
COc1ccc(S(=O)(=O)N(C)[C@H]2C[C@H]3c4cc(Oc5ccccc5C)ccc4CCN3C(=O)[C@H]2[C@H](C)O)cc1	.	1	.	.	.	1	.	.	.	.
CC(C)CC1=NN2C(=N)/C(=C\c3coc4ccccc4c3=O)C(=O)N=C2S1	-10	355*	.	.	.	104*	149*	131*	82*	80*
Cc1cccc(C)c1Cn1c(C)c(C(=O)NCc2ccc([N+](=O)[O-])cc2)sc1=O	.	62*	.	.	.	49*	47*	29*	53*	41*
CCOC(=O)Cc1nnc(NC(=O)CSc2ccc(C)cc2)s1	-3	69*	-19	5	-10	8	58*	27*	7	-2
O=C(O)C1CCCCC1C(=O)NCCCCc1ccccc1 (stereo not given)	4	45*	-17	12	-17	11	56*	5	-4	1
NC(N)=N/N=C(\N=Nc1ccccc1)c1ccc(Cl)cc1	.	49*	.	.	.	28	76*	38*	77*	50*
COc1ccc(OCC(=O)NNC(=S)NC(=O)c2ccc(Br)o2)cc1	-5	55*	-8	-2	-8	14	34	18*	24	21
FC(F)(F)c1ccccc1NC(=S)N1CCc2ccccc2C1	-2	80*	-14	7	6	43	96*	18*	45	11

Compound activity deposited in PubChem by The Scripps Research Institute Molecular Screening Center.
